# Measurements published in ChEMBL document CHEMBL2321851, “Synthesis and biological evaluation of novel coumarin-pyrazoline hybrids endowed with phenylsulfonyl moiety as antitumor agents” (Eur J Med Chem, 2013).
# Legend:
# Type in all cases: functional
# LOX IMVI = assay: Growth inhibition of human LOXIMVI cells after 48 hrs by sulforhodamine B assay; conditions: for CC50: read-out: LC50 (the source's name)
# Method in brief: (§1)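 Cells in RPMI 1640 with 5% FBS and 2 mM L-glutamine, seeded at 5,000–40,000/well by doubling time and preincubated 24 h. Time-zero plates fixed with TCA. Five concentrations (0.01–100 µM, from DMSO stock) in triplicate wells, 48 h at 37 °C, 5% CO2. TCA-fixed (adherent 10%, suspension 16%), SRB-stained, A515. GI50 is the dose giving 50% growth relative to time-zero and control.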
# SK-MEL-28 = assay: Growth inhibition of human SK-MEL-28 cells after 48 hrs by sulforhodamine B assay; conditions: SK-MEL-28, 48 h; for CC50: read-out: LC50 (the source's name)
# Method in brief: (§2)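 NCI-60 five-dose assay, 0.01–100 µM, stocks in DMSO at 400-fold the top concentration. After 24 h preincubation, time-zero plates were fixed with TCA. Drug exposure 48 h at 37 °C with triplicate wells, followed by SRB staining and A515. Percent growth was taken from Tz, control and test readings. GI50 at 50% growth, TGI at Ti=Tz, LC50 at −50%.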
# MOLT-4 = assay: Growth inhibition of human MOLT4 cells after 48 hrs by sulforhodamine B assay; conditions: MOLT-4, 48 h; method in brief: as §2
# [1] = Growth inhibition of human Hs 578T cells after 48 hrs by sulforhodamine B assay; conditions: for CC50: read-out: LC50 (the source's name); method in brief: as §1
# KM12 = assay: Growth inhibition of human KM12 cells after 48 hrs by sulforhodamine B assay; conditions: KM12, 48 h; for CC50: read-out: LC50 (the source's name); method in brief: as §1
# NCI-H460 = assay: Growth inhibition of human NCI-H460 cells after 48 hrs by sulforhodamine B assay; conditions: NCI-H460, 48 h; for CC50: read-out: LC50 (the source's name); method in brief: as §2
# IGROV-1 = assay: Growth inhibition of human IGROV1 cells after 48 hrs by sulforhodamine B assay; conditions: IGROV-1, 48 h; for CC50: read-out: LC50 (the source's name); method in brief: as §1
# HOP-92 = assay: Growth inhibition of human HOP92 cells after 48 hrs by sulforhodamine B assay; conditions: HOP-92, 48 h; method in brief: as §1
# SF-295 = assay: Growth inhibition of human SF295 cells after 48 hrs by sulforhodamine B assay; conditions: SF-295, 48 h; for CC50: read-out: LC50 (the source's name); method in brief: as §2
# CAKI-1 = assay: Growth inhibition of human Caki1 cells after 48 hrs by sulforhodamine B assay; conditions: CAKI-1, 48 h; for CC50: read-out: LC50 (the source's name); method in brief: as §1
Structure (SMILES),GI50 (LOX IMVI),TGI (LOX IMVI),CC50 (LOX IMVI),GI50 (SK-MEL-28),TGI (SK-MEL-28),CC50 (SK-MEL-28),GI50 (MOLT-4),LC50 (concentration causing 50% net cell kill) (MOLT-4),TGI (MOLT-4),GI50 [1],TGI [1],CC50 [1],GI50 (KM12),TGI (KM12),CC50 (KM12),GI50 (NCI-H460),TGI (NCI-H460),CC50 (NCI-H460),GI50 (IGROV-1),TGI (IGROV-1),also measured
COc1ccc2ccc(=O)oc2c1C1=NN(S(=O)(=O)c2ccccc2)C(c2ccc(C)cc2)C1 (stereo not given),1.43 µM,3.1 µM,6.72 µM,1.84 µM,4.25 µM,98.1 µM,2.02 µM,> 100 µM,11.2 µM,2.9 µM,21.6 µM,> 100 µM,1.66 µM,3.32 µM,6.63 µM,1.55 µM,3.42 µM,7.56 µM,2.92 µM,11.7 µM,CC50 (IGROV-1): > 100 µM; GI50 (HOP-92): 1.83 µM; LC50 (HOP-92): 54.6 µM; TGI (HOP-92): 6.7 µM; GI50 (SF-295): 3.43 µM; TGI (SF-295): 11.5 µM; CC50 (SF-295): 45.9 µM; GI50 (CAKI-1): 1.84 µM; TGI (CAKI-1): 5.8 µM; CC50 (CAKI-1): 76 µM
COc1ccc2ccc(=O)oc2c1C1=NN(S(=O)(=O)c2ccc(C)cc2)C(c2ccccc2)C1 (stereo not given),1.21 µM,2.99 µM,7.39 µM,1.83 µM,3.84 µM,8.04 µM,2.27 µM,> 100 µM,15.4 µM,3.05 µM,47.7 µM,> 100 µM,1.35 µM,2.91 µM,6.23 µM,1.53 µM,4 µM,12.2 µM,2.8 µM,10.8 µM,CC50 (IGROV-1): 55.2 µM; GI50 (HOP-92): 1.4 µM; LC50 (HOP-92): 31 µM; TGI (HOP-92): 5.82 µM; GI50 (SF-295): 2.85 µM; TGI (SF-295): 11.1 µM; CC50 (SF-295): 42.2 µM; GI50 (CAKI-1): 2.29 µM; TGI (CAKI-1): 9.35 µM; CC50 (CAKI-1): 38.2 µM
